Paper PMC12315948 (The FASEB Journal, 2021)

Legend:
HeLa cells [1] = test: Cytotoxicity per se in HeLa cells, MTT assay, control challenge; assay type: cell-based
Method in brief: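 HeLa cells were seeded at 50,000 cells/mL in DMEM with 10% FBS. At 90% confluence they received serum-free medium with vehicle, 100 µM test compound or zaragozic acid for 24 h. They were then given a 2 h control-medium challenge without toxin. Viability was measured by MTT (1 mg/mL, 2 h; DMSO lysis; OD570) as percentage of control. Each point is one independent passage (n = 12).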

squalene synthase = squalene synthase cell free assay; cited from earlier work
A549 cells = test: Cytoprotection of A549 cells against streptolysin O; assay type: cell-based, human; conditions: 24 h: 100 µM MPEX098 or 10 µM zaragozic acid; 2 h challenge
Method in brief: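 A549 cells were grown in RPMI1640 with 5% FBS, 1% antibiotic-antimycotic and 1% glutamine, then seeded at 50,000 cells/mL. At 90% confluence they were given serum-free medium with vehicle or treatment for 24 h, then challenged 2 h with graded streptolysin O. Viability was read by MTT (1 mg/mL, 2 h, DMSO lysis, OD570). LDH in supernatants was read by the INT/PMS lactate assay at OD450, initially and after 30 min at 37°C, against NADH standards.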

HeLa cells [2] = assay type: cell-based; conditions: 24 h treatment, 2 h 2.5 µg/mL pyolysin, MTT
Method in brief: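 HeLa cells grown in DMEM with 10% FBS were seeded at 50,000 cells/mL. At 90% confluence they were treated in serum-free medium with vehicle, 100 µM test compound or 10 µM zaragozic acid, for 24 h or for indicated times. Cells were then challenged for 2 h with control medium or 2.5 µg/mL pyolysin. MTT (1 mg/mL, 2 h) was read at OD570 after DMSO lysis. Values are percentage of control; 4 independent experiments.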

| SMILES | cytotoxic concentration per se (HeLa cells [1]) [µM] | cell toxicity per se (HeLa cells [1]; MTT assay, control challenge, 100 µM MPEX098 or 10 µM zaragozic acid, 24 h, n = 12) [%] | IC50 (squalene synthase) [nM] | protection of A549 cells against streptolysin O (A549 cells) | cytoprotection against pyolysin by isoprenoid treatment (HeLa cells [2]) |
| --- | --- | --- | --- | --- | --- |
| C=C(CC[C@]12O[C@H](C(=O)O)[C@@](O)(C(=O)O)[C@](C(=O)O)(O1)[C@H](OC(=O)/C=C/[C@@H](C)C[C@@H](C)CC)[C@H]2O)[C@@H](OC(C)=O)[C@H](C)Cc1ccccc1 [Zaragozic acid, zaragozic acid] | […] | 13 ± 3 | […] | protected A549 cells against a range of concentrations of streptolysin O |  |
| CC(C)=CCC/C(C)=C/CC/C(C)=C/CC/C(C)=C/COP(=O)(O)OP(=O)(O)O [geranylgeranyl diphosphate] |  |  |  |  | increased cytoprotection against pyolysin |
| CC(C)=CCC/C(C)=C/CC/C(C)=C/CO[P@@](=O)(O)OP(=O)(O)O (stereo in doubt) [farnesyl diphosphate] |  |  |  |  | but not farnesyl diphosphate (P = .12) increased cytoprotection |
